Measurements collected from several papers.
Compare with care: the assays were run in different laboratories.
Organism: Escherichia coli
Effect on: microbial growth

`CCCCCCCC(=O)Oc1c(C)c(O)c(C(=O)/C=C/c2ccccc2)c(OC)c1C` has an MIC of 5000 µg/mL (broth dilution; ATCC25922).
`Cc1ccc2nc(-c3c(F)cccc3Cl)[nH]c2c1` gave an MIC of 128 µg/mL (broth dilution; ATCC25922).
The MIC of `CN[C@H](CC(C)C)C(=O)N[C@H]1C(=O)N[C@@H](CC(N)=O)C(=O)N[C@H]2C(=O)N[C@H]3C(=O)N[C@H](C(=O)N[C@H](C(=O)O)c4cc(O)cc(O)c4-c4cc3ccc4O)[C@H](O)c3ccc(c(Cl)c3)Oc3cc2cc(c3O[C@@H]2O[C@H](CO)[C@@H](O)[C@H](O)[C@H]2O[C@H]2C[C@](C)(N)[C@H](O)[C@H](C)O2)Oc2ccc(cc2Cl)[C@H]1O` is reported as greater than 32 µg/mL (broth dilution; ATCC25922; 18 h).
`CC(C)Oc1c(NC(=O)c2ccc(NC(=O)[C@H](CC(N)=O)NC(=O)c3ccc(NC(=O)CCc4ccc(C#N)cc4)cc3)cc2)ccc(C(=O)Nc2ccc(C(=O)O)cc2)c1O` gave an MIC of 0.125 µg/mL (DSM1116).
`Cc1c(CN(C)C(=O)/C=C/c2cnc3c(c2)CC(CCN)C(=O)N3)oc2ccccc12.Cl` (stereo not drawn) has an MIC of 4 µg/mL (broth dilution; BAA2471; clinical isolate).
The MIC of `N=C(N)c1cccc(OCc2ccc(COc3cccc(C(=N)N)c3)cc2)c1` is reported as greater than 200 µg/mL (BW25113).
`C/C(O)=C1\C(=O)C(CC(C)C)N(C(=O)C=Cc2ccccc2)C1=O` (stereo not drawn) gave an MIC of greater than 200 µg/mL (K12; K12).
`Cc1ccc2nc(-c3ccc(Cl)cc3)n(Cc3ccccc3)c2c1` gave an MIC of 16 µg/mL (broth dilution; ATCC25922).
With `N=C(N)c1ccc(OCc2cc(Br)cc(COc3ccc(C(=N)N)cc3)c2)cc1` the MIC was 100 µg/mL (broth dilution; ATCC25922).
`CC(C)Oc1c(NC(=O)c2ccc(NC(=O)[C@H](CC(N)=O)NC(=O)c3ccc(NC(=O)c4ccc([N+](=O)[O-])c(OC(C)C)c4O)cc3)cc2)ccc(C(=O)Nc2ccc(C(=O)O)cc2)c1O` has an MIC of greater than 64 µg/mL (DSM1116).
For `C=CCn1c(-c2ccc(OC)c(OC)c2)nc2ccccc21`, the MIC was 128 µg/mL (broth dilution; ATCC25922).
`O=C(Nc1ccc(F)c(Cl)c1)c1cc(Cl)ccc1O` has an MIC of greater than 64 µg/mL (broth dilution; ATCC25922).
The MIC of `N=C(N)c1ccc(OCc2ccc(COc3ccc(C(=N)N)cc3)cc2)cc1` is reported as no less than 200 µg/mL (BW25113).
With `CC(C)Oc1c(NC(=O)c2ccc(NC(=O)[C@H](CC(N)=O)NC(=O)c3ccc(NC(=O)c4ccc(NC(=O)c5ccc([N+](=O)[O-])cc5)cc4)cc3)cc2)ccc(C(=O)Nc2ccc(C(=O)O)cc2)c1O` the MIC was 0.5 µg/mL (DSM1116).
`Clc1ccccc1NCc1ccc(Oc2ccccn2)cc1` has an MIC of greater than 25 µg/mL.
For `CC1=NN(CNc2ccccc2[N+](=O)[O-])C(=O)C1=NNn1c(-c2ccccc2)nc2ccccc2c1=O`, the MIC was 50.4 µM (broth dilution; 24 h).
`Fc1ccccc1NCc1ccc(Oc2ccccn2)cc1` has an MIC of greater than 25 µg/mL.
`O=C1NN=C(N=Cc2ccccc2O)C1=NNn1c(-c2ccccc2)nc2ccccc2c1=O` has an MIC of 55.4 µM (broth dilution; 24 h).
`Cc1cccc(NCc2ccc(Oc3ccccn3)cc2)c1` gave an MIC of greater than 50 µg/mL.
For `CC(=O)NCN1N=C(C)C(=NNn2c(-c3ccccc3)nc3ccccc3c2=O)C1=O`, the MIC was 59.9 µM (broth dilution; 24 h).
`CCCCCCC/C=C/C(=O)N1C(=O)/C(=C(/C)O)C(=O)C1Cc1ccc(O)cc1` (stereo not drawn) has an MIC of greater than 200 µg/mL (K12; K12).
`C[C@H]1[C@H](NC(=O)/C(=N\OC(C)(C)C(=O)O)c2csc(N)n2)C(=O)N1S(=O)(=O)O` gave an MIC of 0.06 µg/mL (agar dilution; ATCC25).
`CC(C)Oc1c(NC(=O)c2ccc(NC(=O)[C@H](CC(N)=O)NC(=O)c3ccc(NC(=O)c4ccc(N)cc4)cc3)cc2)ccc(C(=O)Nc2ccc(C(=O)O)cc2)c1O` gave an MIC of 2 µg/mL (DSM1116).
`N=C(N)c1cccc(OCCCCCOc2cccc(C(=N)N)c2)c1` gave an MIC of greater than 200 µg/mL (broth dilution; BW25113).
For `NC1CCCCc2c1[nH]c1ccc(Cl)c(Cl)c21` (stereo not drawn), the MIC was 16 µg/mL (broth dilution; ATCC25922).
With `COc1c(C)c(O)c(C)c(O)c1C(=O)/C=C/c1ccccc1` the MIC was 1250 µg/mL (broth dilution; ATCC25922).
With `Cc1ccc(C)n1-c1ccc(-c2nnc(-c3ccc(O)cc3)[nH]2)cc1` the MIC was 250 µg/mL (broth dilution; ATCC10536; 18 h).
`Fc1cccc(Cl)c1-c1nc2ccccc2[nH]1` gave an MIC of 64 µg/mL (broth dilution; ATCC25922).
With `COc1c(C)c(OC(=O)c2ccccc2)c(C)c(O)c1C(=O)/C=C/c1ccccc1` the MIC was 5000 µg/mL (broth dilution; ATCC25922).
With `C[C@H]1COc2c(N3CCN(C)CC3)c(F)cc3c(=O)c(C(=O)O)cn1c23` the MIC was 0.25 µg/mL (broth dilution; ATCC25922).
`CC1(C)S[C@@H]2[C@H](NC(=O)[C@H](N)c3ccccc3)C(=O)N2[C@H]1C(=O)O` gave an MIC of 4 µg/mL (broth dilution; MG1655).
With `CC(=O)Nc1ncc([N+](=O)[O-])s1` the MIC was less than 50 µM.
With `O=C(O)c1cn(C2CC2)c2cc(N3CCNCC3)c(F)cc2c1=O` the MIC was 16 µg/mL (broth dilution; ATCC25922).
With `N=C(N)c1ccc(OCc2cccc(COc3ccc(C(=N)N)cc3)c2)cc1` the MIC was 200 µg/mL (broth dilution; ATCC25922).
`CC(C)Oc1c(NC(=O)c2ccc(NC(=O)[C@H](CC(N)=O)NC(=O)c3ccc(NC(=O)c4ccc(C#N)cc4)cc3)cc2)ccc(C(=O)Nc2cc(C(=O)O)n(C)c2)c1O` gave an MIC of 0.5 µg/mL (DSM1116).
`C=CCn1c(-c2ccc(Cl)cc2)nc2ccc(C)cc21` has an MIC of 256 µg/mL (broth dilution; ATCC25922).
`CCCCCCC#Cc1cncc(-c2nnc(SCc3ccc(Cl)cc3)n2C)c1` has an MIC of no less than 20 µg/mL.
With `COc1cc(Cc2cnc(N)nc2N)cc(OC)c1OC` the MIC was greater than 32 µg/mL (broth dilution; 24 h).
With `Cc1ccc2nc(-c3ccccc3Cl)[nH]c2c1` the MIC was 64 µg/mL (broth dilution; ATCC25922).
The MIC of `O=[N+]([O-])c1ccc(-c2nc3cc(F)ccc3[nH]2)o1` is reported as 4 µg/mL (broth dilution; ATTC25922).
For `CC(C)Oc1c(NC(=O)c2ccc(NC(=O)[C@H](CC(N)=O)NC(=O)c3ccc(NC(=O)c4cccc(N)c4)cc3)cc2)ccc(C(=O)Nc2ccc(C(=O)O)cc2)c1O`, the MIC was 32 µg/mL (DSM1116).
With `Cc1ccc(C)n1-c1ccc(-c2nnc(-c3ccccc3[N+](=O)[O-])[nH]2)cc1` the MIC was 250 µg/mL (broth dilution; ATCC10536; 18 h).
For `CCCCCCC/C=C/C(=O)N1C(=O)/C(=C(\O)c2ccncc2)C(=O)C1CC(C)C` (stereo not drawn), the MIC was greater than 200 µg/mL (K12; K12).
For `O=[N+]([O-])c1ccc(O)c2ncccc12`, the MIC was 4 µg/mL (broth dilution; ATCC35218).
The MIC of `O=C(CCCCCCCC[P+](c1ccccc1)(c1ccccc1)c1ccccc1)Nc1cc(O)c(O)c(O)c1.[Br-]` is reported as greater than 32 µg/mL (broth dilution; ATCC25922; 18 h).
`N=C(N)c1ccc(OCc2ccc(Br)cc2COc2ccc(C(=N)N)cc2)cc1` has an MIC of 200 µg/mL (broth dilution; W3110).
The MIC of `CC1(C)S[C@@H]2[C@H](NC(=O)[C@H](N)c3ccccc3)C(=O)N2[C@H]1C(=O)O` is reported as 0.3 µg/mL (broth dilution; ATCC25922; 16 h).
The MIC of `Cc1ccc(C)n1-c1ccc(C(=O)NNC=O)cc1` is reported as 31.2 µg/mL (broth dilution; ATCC10536; 18 h).
`CC(C)Oc1c(NC(=O)c2ccc(NC(=O)[C@H](CC(N)=O)NC(=O)c3ccc(NC(=O)c4cc(=O)c(O)c[nH]4)cc3)cc2)ccc(C(=O)Nc2ccc(C(=O)O)cc2)c1O` has an MIC of greater than 64 µg/mL (DSM1116).
`N=C(N)c1ccc(OCCC(CCOc2ccc(C(=N)N)cc2)c2ccccc2)cc1` (stereo not drawn) gave an MIC of 200 µg/mL (broth dilution; W3110).
The MIC of `CO[C@H]1O[C@H](COC(c2ccccc2)(c2ccccc2)c2ccccc2)[C@@H](OC(=O)c2ccc(C(C)(C)C)cc2)[C@H](OC(=O)c2ccc(C(C)(C)C)cc2)[C@H]1OC(=O)c1ccc(C(C)(C)C)cc1` is reported as 1 µg/mL (broth dilution).
For `N=C(N)c1ccc(OCc2ccccc2COc2ccc(C(=N)N)cc2)cc1`, the MIC was greater than 200 µg/mL (BW25113).
With `CC(C)Oc1c(NC(=O)c2ccc(NC(=O)[C@H](CC(N)=O)NC(=O)c3ccc(NC(=O)C(C)Oc4ccccc4)cc3)cc2)ccc(C(=O)Nc2ccc(C(=O)O)cc2)c1O` (stereo partly drawn) the MIC was greater than 64 µg/mL (DSM1116).
`Cc1ccc2nc(-c3ccc(F)cc3)n(Cc3ccccc3)c2c1` has an MIC of 128 µg/mL (broth dilution; ATCC25922).
